Common to all, as to assay type: functional, cell-based
Assay [1] has as its system HT-29. The assay can be described thus: Cytotoxicity against human HT29 cells after 24 hrs by fluorometric microculture assay. To be noted: HT-29, 24 h.
In assay [2] the test system is HCT-116. In words: Cytotoxicity against human HCT116 cells after 24 hrs by fluorometric microculture assay. As to conditions: HCT-116, 24 h.
Assay [3] concerns HeLa. The assay can be described thus: Cytotoxicity against human HeLa cells after 24 hrs by fluorometric microculture assay. The method in brief:
(§1)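 DLD1 grown in RPMI 1640 with 10% FBS; HeLa in IMDM with 5% FBS; both at 37 °C, 5% CO2. Cells (6 × 10^3 per well) exposed to a range of compound concentrations for 24 h at 37 °C. Medium then removed and viability read by FMCA on a fluorescence plate reader as percent of control-well fluorescence. IC50 derived; triplicate experiments.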

Assay [4] relates to DLD-1. In words: Cytotoxicity against human DLD1 cells after 24 hrs by fluorometric microculture assay. An outline of the steps: as §1

Each structure is given as a SMILES string. Activity calls are given as the source filed them. No cut-off for these calls is given here.

For `C/C=C(/C)C(=O)O[C@H]1[C@H](O)C(C)(C)C[C@H]2C3=CC[C@@H]4[C@@]5(C)CC[C@H](O[C@@H]6O[C@H](C(=O)O)[C@@H](O)[C@H](O)[C@H]6O[C@@H]6O[C@@H](C)[C@H](O)[C@@H](O)[C@H]6O)C(C)(C)[C@@H]5CC[C@@]4(C)[C@]3(C)[C@@H](O)[C@@H](O)[C@]21COC(C)=O`, the 50% inhibitory concentration (IC50) in assay [1] and in assay [2] was above 40 µg/mL in each case.
Regarding `C/C=C(/C)C(=O)O[C@H]1[C@H](O)C(C)(C)C[C@H]2C3=CC[C@@H]4[C@@]5(C)CC[C@H](O[C@@H]6O[C@H](C(=O)O)[C@@H](O)[C@H](O)[C@H]6O[C@@H]6O[C@@H](C)[C@H](O)[C@@H](O)[C@H]6O)C(C)(C)[C@@H]5CC[C@@]4(C)[C@]3(C)[C@@H](O)[C@@H](O)[C@]21CO`, the IC50 in assay [1] and in assay [2] was above 40 µg/mL each time.
Turning to `C/C=C(/C)C(=O)O[C@H]1CC(C)(C)C[C@H]2C3=CC[C@@H]4[C@@]5(C)CC[C@H](O[C@@H]6O[C@H](C(=O)O)[C@@H](O)[C@H](O[C@@H]7O[C@H](CO)[C@H](O[C@@H]8O[C@@H](C)[C@H](O)[C@@H](O)[C@H]8O)[C@H](O)[C@H]7O)[C@H]6O[C@@H]6O[C@H](CO)[C@@H](O)[C@H](O)[C@H]6O)C(C)(C)[C@@H]5CC[C@@]4(C)[C@]3(C)CC[C@@]12CO`, the IC50 (usually the point on the concentration scale where inhibition reaches its midpoint) in assay [3] came to 3.8 µM. In addition, the outcome in assay [4] was Active.
With `C/C=C(/C)C(=O)O[C@H]1[C@H](OC(C)=O)C(C)(C)C[C@H]2C3=CC[C@@H]4[C@@]5(C)CC[C@H](O[C@@H]6O[C@H](C(=O)O)[C@@H](O)[C@H](O)[C@H]6O[C@@H]6O[C@@H](C)[C@H](O)[C@@H](O)[C@H]6O)C(C)(C)[C@@H]5CC[C@@]4(C)[C@]3(C)[C@@H](O)[C@@H](O)[C@]21CO`, the IC50 in assay [1] and in assay [2] was above 40 µg/mL each time.
In the case of `C/C=C(/C)C(=O)O[C@H]1CC(C)(C)C[C@H]2C3=CC[C@@H]4[C@@]5(C)CC[C@H](O[C@@H]6O[C@H](C(=O)O)[C@@H](O)[C@H](O[C@@H]7O[C@H](CO)[C@H](O[C@@H]8O[C@@H](C)[C@H](O)[C@@H](O)[C@H]8O)[C@H](O)[C@H]7O)[C@H]6O[C@@H]6O[C@H](CO)[C@@H](O)[C@H](O)[C@H]6O)C(C)(C)[C@@H]5CC[C@@]4(C)[C@]3(C)[C@@H](O)[C@@H](O)[C@@]12CO`, it took 5.5 µM to reach half-maximal inhibition in assay [3] (IC50). In addition, in assay [4], the outcome was Active.

(Values after ChEMBL document CHEMBL1149897, “Acylated triterpenoid saponins from Schima noronhae and their cell growth inhibitory activity” (J Nat Prod, 2008).)
